The series concerns MS2 coat protein. As to the kind of experiment: apparent Kd, MS2 coat protein; higher = weaker binding; RNA-MaP array; FMN 200 µM where present. The essentials:
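Stalled E. coli RNA polymerase transcribed each design on Illumina sequencing-chip clusters. The clusters were titrated with SNAP-549-labelled MS2 coat protein, starting at 0.7 or 1.5 nM and doubling up to 3 µM, first without ligand and then with constant ligand, in 100 mM Tris-HCl pH 7.5, 80 mM KCl, 4 mM MgCl2, BSA, DTT, yeast tRNA and Tween-20. Green signal was normalised to red-channel RNA signal and to the control-cluster median Fmax. The apparent Kd is the median of filtered binding-curve fits made for each cluster.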

Where [1] appears, read: designed as: OFF switch for flavin mononucleotide, no ligand.
Where [2] appears, read: ligand present: flavin mononucleotide, designed as: OFF switch for flavin mononucleotide.
[3] abbreviates: designed as: ON switch for flavin mononucleotide, no ligand.
[4] abbreviates: ligand present: flavin mononucleotide, designed as: ON switch for flavin mononucleotide.

Usually apparent Kd stands for a dissociation constant that holds for the conditions of the assay. Turning to “GUAGAGUAAGGAUAUGGUGAAUAGGAUAGAAUGGUUAGAAACUAGAAGGUACAUGAGGAUCACCCAUGUAAUGU”, the “apparent Kd” value was 21.7 nM under setting [1] and 20.7 nM under setting [2].

As to “GUCAGCUCGUGAGGAUAUACGUCACUGCUUCGGCAGUGAAAUUUCCUCACAUGAGGAUCACCCAUGUAGAAGGCACGAGCUGAU”, the “apparent Kd” value was 11.5 nM under setting [1] and 208 nM under setting [2].

As to “AACAAACAUGAGGAUCACCCAUGUCAGGAUAUCGAAACAACAAACAACAAACAACAAACGAGAAGGGACAACAA”, the “apparent Kd” value is, setting by setting: under setting [1], 25.6 nM; under setting [2], 28.3 nM.

Regarding “AAGUGGUUUAUAUAUAUAGAAAUCAGAAGGCGUGACAUGAGGAUCACCCAUGUGUUCAGUCAUGACGAGGAUAUGACUAAUUGU”, the “apparent Kd” value by setting is: under setting [1], 69.9 nM; under setting [2], 85.4 nM.

Turning to “GGACGUCACAUUUACAUGAGGAUCACCCAUGUCGAAAGACAUGAGGAUAUGCUACCUAAUUGGUAGCAGAAGGCAUGGACGUCC”, the “apparent Kd” value was determined as 408 nM under setting [3] and 228 nM under setting [4].

Regarding “CGCUAAUUAAUUAUAUUAAUUGUACAGGAUAUGUAACAUGAGGAUCACCCAUGUAUUGGGUUUAAACAGAAGGGUAUAUUAGCG”, the “apparent Kd” value by setting is: under setting [1], 425 nM; under setting [2], 112 nM.

As for “UUUGUUGUUGUGAGGAUAUACUGUUUGUUUUGUUUGUAGAAGGUACAUGAGGAUCACCCAUGUUGGUUGUUUUU”, the “apparent Kd” value reads like this: under setting [1], 26.4 nM; under setting [2], 25.1 nM.

Turning to “AUAAGCUCGUCAGGAUAUGCAACACUGUGUAAGCAGUGUGGUAUGAUCACAUGAGGAUCACCCAUGUAGAAGGGACGAGCUUAU”, the “apparent Kd” value under setting [1] stood at 6.53 nM and the “apparent Kd” value under setting [2] amounted to 26.9 nM.

For “GGUGCACGCACAGGAUAUCCGGCGGAGCUCGUCGGAGAAGGGUGACAUGAGGAUCACCCAUGUACGUGCAACUCAGUUUGAGAG”, the “apparent Kd” value reads like this: under setting [3], 59.8 nM; under setting [4], 32.1 nM.

Turning to “GUCUUACAUGAGGAUCACCCAUGUGAGGAUAUCCCGGGCCCGGGCUUGCCCGGGCCCGGGAGAAGGCACAUGUU”, the “apparent Kd” value under setting [1] is 32.2 nM and the “apparent Kd” value under setting [2] was 99.4 nM.

“UCGGGUUAUACAGGAUAUGUUUAGGUUUAUUCAUGCAGUUAUUAAUUUAUGACAGAAGGGUAUACAUGAGGAUCACCCAUGUCA”: the “apparent Kd” value under setting [1] came out at 542 nM and the “apparent Kd” value under setting [2] came out at 387 nM.

Regarding “UAUAUGUCAGGAUAUCGAUUGGAAUGGAAUUUAGUUUUGGUCGAGAAGGGACAUGAGGAUCACCCAUGUUUUUC”, the “apparent Kd” value reads like this: under setting [1], 38.7 nM; under setting [2], 215 nM.

“AAGCACGAAGAUUAUUAUGAAUAAACAUGAGGAUCACCCAUGUAGGAUAUCGACUCGAAUAGAGUCGAGAAGGACAUAACGUGC”: the “apparent Kd” value is, setting by setting: under setting [1], 6.85 nM; under setting [2], 20.7 nM.

In the case of “CUGCUGGAGCUUUGCUUUAGUCGUACAUGAGGAUCACCCAUGUAGGAUAUGGUGGGCUUUGCUUACUAGAAGGAUAGAGUGGUC”, the “apparent Kd” value under setting [1] is 49.9 nM and the “apparent Kd” value under setting [2] worked out at 36.3 nM.

Turning to “GCGUCAGAAUUAAUUGUGACAGACAGAAGGCAAUAGUUCAUGUCAGACAUGAGGAUCACCCAUGUUGAGGAUAUGUAUUUACAC”, the “apparent Kd” value turned out to be 6.05 nM under setting [1] and 6.29 nM under setting [2].

As for “CCUCCACAUGAGGAUCACCCAUGUCAGGAUAUCGUGCGCGCGUUUUCGGUCUUUCGCGCGAGAAGGGACGACUG”, the “apparent Kd” value under setting [1] was found to be 30.3 nM and the “apparent Kd” value under setting [2] amounted to 30.9 nM.

On to “AAGUUUGUACGAGGAUAUCAGUUGUUUCUAAAUUCAACAUGAGGAUCACCCAUGUAACAAUGGAGUGAGAAGGCGUGUGGGCAA”, for which the “apparent Kd” value is, setting by setting: under setting [3], 740 nM; under setting [4], 554 nM.

In the case of “CAGCUGAAUGUGAGGAUAUGUCUAGCCUCGGCUAGACAGAAGGCACAUGAGGAUCACCCAUGUCUCAACAGCUG”, the “apparent Kd” value by setting is: under setting [1], 38.8 nM; under setting [2], 675 nM.

With “UUCACUCGAGUCAGGAUAUUAGUCCGCGAUAGUGUUAAGAAGGGACAUGAGGAUCACCCAUGUCACACAUGGAG”, the “apparent Kd” value under setting [1] worked out at 28.2 nM and the “apparent Kd” value under setting [2] worked out at 23.2 nM.

Take “UUAAUUUUACAAGGAUAUCUAUUGUUAUUUCGACUUACAUGAGGAUCACCCAUGUUAAUAUAUUUAGAGAAGGUGUAUUUUCAG”: the “apparent Kd” value under setting [3] was determined as 99.4 nM and the “apparent Kd” value under setting [4] came out at 52.4 nM.

Consider “GGCACCAUCACAGGAUAUGCUUUCUUUUGGGAAGCAGAAGGGUGUAACAUGAGGAUCACCCAUGUGGUGCCAGGGCGUGAGCCC”, for which the “apparent Kd” value is 175 nM under setting [3] and 14 nM under setting [4].

“CUUCAACAAGGAUAUGCCAUGGAUCGACACUGUUACGCGAAACAUGAGGAUCACCCAUGUAGAAGGUGUUGAGA”: the “apparent Kd” value reads like this: under setting [1], 78.5 nM; under setting [2], 96.2 nM.

As to “UGGUGGAAGCAGGAUAUGCUAGAAGUGUAGAAUGCAGAAGGGCUAACAUGAGGAUCACCCAUGUAAGAGGUGUU”, the “apparent Kd” value was 319 nM under setting [1] and 237 nM under setting [2].

On to “GUGUACAGAGGAUAUAUAUGGGCAUGGAAACAUGCAACUUCACAUGAGGAUCACCCAUGUAGAAGGCUGUACAC”, for which the “apparent Kd” value reads like this: under setting [1], 27.3 nM; under setting [2], 182 nM.

Regarding “GAAGUUAGAGGAUAUACAUGAGGAUCACCCAUGUGUGUUGUGAACGAUGUACGUUUAUGUAGAAGGCUAACUUC”, the “apparent Kd” value by setting is: under setting [1], 23.6 nM; under setting [2], 106 nM.

Regarding “AGUACACAUGAGGAUCACCCAUGUGAGGAUAUCGAUGUCCCAGGGCGGGUGCGGGACUCGAGAAGGCACUUGGU”, the “apparent Kd” value under setting [1] was found to be 47 nM and the “apparent Kd” value under setting [2] was determined as 154 nM.

For the sequence “CCUCCCUGAGGAUAUCCACCCUCAUACAUGAGGAUCACCCAUGUUCAUCCCUGAGUACCCGGAGAAGGCAGAUUUC”, the “apparent Kd” value is 168 nM under setting [1] and 148 nM under setting [2].

As to “GGUAGACAAAGUCUACCAAUACGAACAUGAGGAUCACCCAUGUAGGAUAUGCUACUCAAAGAGUAGCAGAAGGACAUGUGUCUU”, the “apparent Kd” value is, setting by setting: under setting [1], 29.5 nM; under setting [2], 160 nM.

As to “GGGUACAUCGGAGGAUAUCAUGUAAAUACAUGAGGAUCACCCAUGUCGAUGGAGACAUCGGAGAUUGAGAAGGCGGAUGUACCG”, the “apparent Kd” value amounted to 309 nM under setting [3] and 23.1 nM under setting [4].

Consider “GGAGCACAUGAAUACAUGAGGAUCACCCAUGUCGAAUGAUAUGAGGAUAUGCAUCGGAAAACGAUGUAGAAGGCAUAGUGCUCC”, for which the “apparent Kd” value runs as follows: under setting [3], 60 nM; under setting [4], 11.4 nM.

As to “UUCGUGCAGCUUUGCUGUACGCGUACAUGAGGAUCACCCAUGUAGGAUAUGGUAGGCUUUGCUUACUAGAAGGAUAGUGUGAUU”, the “apparent Kd” value runs as follows: under setting [1], 118 nM; under setting [2], 81.8 nM.

As to “AGUUAUCAUGUAGGAUAUGCUUGAGGUAAGAAAGCAGAAGGACAUGAGGAUCACCCAUGUUAAUGAUACAGAUUUUAGUUUCUU”, the “apparent Kd” value under setting [1] came out at 32.9 nM and the “apparent Kd” value under setting [2] worked out at 201 nM.

With “AAAUUUAACGAAGGAUAUGGUUACAUGAGGAUCACCCAUGUAAUGGUUGUGAUAUUGAUUAAGUUCCAGAAGGUCGUAUACAUA”, the “apparent Kd” value under setting [1] amounted to 97.8 nM and the “apparent Kd” value under setting [2] came out at 279 nM.

For the sequence “GUGGCUAGUGCAGGAUAUUGGCGCGUGUAGUGUCGAGAAGGGCACAUGAGGAUCACCCAUGUGAUCAAUCACUGCUAAGGUCGC”, the “apparent Kd” value by setting is: under setting [1], 6.98 nM; under setting [2], 7.69 nM.

With “AAAGGAGGGAGGACCGUACAUGAGGAUCACCCAUGUAUAUCACAGGAUAUAGCAUGUUUAGGCAUCUAGAAGGGUGAUCGGUCA”, the “apparent Kd” value under setting [3] was found to be 186 nM and the “apparent Kd” value under setting [4] came to 37.7 nM.

On to “ACAUGAGGAUCACCCAUGUAGAGUGGAGAAGGUAGAUACUUGUGACUCUCCCAUGUACAUAGGACUGAGGAUAUUCUAAUAAUU”, for which the “apparent Kd” value is, setting by setting: under setting [3], 65.7 nM; under setting [4], 47.5 nM.

As to “AGAUGAUGAUGUUAUCUUCGUCGGACAUGAGGAUCACCCAUGUAGGAUAUGCUACUCAAAGAGUAGCAGAAGGACAUGUAUCUU”, the “apparent Kd” value came to 25.4 nM under setting [1] and 113 nM under setting [2].

For the sequence “GUUUCGGGAGGAUAUGCGUGGAUUGUUCUCGUAUGGUGUCUACAUGAGGAUCACCCAUGUAGAAGGUCUGGAGC”, the “apparent Kd” value stood at 18 nM under setting [1] and 38.6 nM under setting [2].

On to “AUGGUUGUCGUAGGAUAUGUAGGAUAUUCCUACAUGAGGAUCACCCAUGUUCGCAUGGAAGAAGGACGGAAGGACGAUGACCAA”, for which the “apparent Kd” value is, setting by setting: under setting [3], 249 nM; under setting [4], 118 nM.

For “UUAAAUCAUGUAGGAUAUGCAUGGCGAAGCUACGCAGAAGGACAUGAGGAUCACCCAUGUUAUAGCGUCCGAUAAAGGAUGCAA”, the “apparent Kd” value by setting is: under setting [1], 85.1 nM; under setting [2], 225 nM.

Regarding “CCUCGUUGGGAGGAUAUCCUUUUGGUUGGAGGAGGAGAAGGCUCGACAUGAGGAUCACCCAUGUGGGAUUUCCU”, the “apparent Kd” value under setting [1] stood at 74.8 nM and the “apparent Kd” value under setting [2] turned out to be 211 nM.

With “AACAUGUCAGGAUAUAUGACAUGGCUCUUCGGAGCAAGCUCAUAGAAGGGACAUGAGGAUCACCCAUGUAGAGC”, the “apparent Kd” value reads like this: under setting [1], 21.1 nM; under setting [2], 25.2 nM.

“CCUCAACAGUAGGAUAUCAUAAAACUAUUGUGAUGAGAAGGACUGACAUGAGGAUCACCCAUGUUAACGUGAUA”: the “apparent Kd” value by setting is: under setting [1], 19.6 nM; under setting [2], 30.5 nM.

Consider “GACAAACAUGAGGAUCACCCAUGUUCAGACGAACAAGGAUAUGUGUGGAAACCAUACUAUACAGAAGGUGUCUGUC”, for which the “apparent Kd” value amounted to 48.6 nM under setting [3] and 31.1 nM under setting [4].

On to “CGUAUCGAAGAAGGAUAUCGCAACGACAGCUAGGGCUAUUCUCAACAUGAGGAUCACCCAUGUUGCGAGAAGGUCUGCUAUGCG”, for which the “apparent Kd” value was determined as 27.9 nM under setting [1] and 50.5 nM under setting [2].

As to “AUCAGCUCGUCAGGAUAUACGUCACUGCGUCAGCAGUGUGGUAAGAUCACAUGAGGAUCACCCAUGUAGAAGGGAUGAGCUGAU”, the “apparent Kd” value under setting [1] came out at 13.3 nM and the “apparent Kd” value under setting [2] came to 288 nM.

As for “GUGUACAGAGGAUAUACAGGAGCUAGGAAACUAGCAACUUCACAUGAGGAUCACCCAUGUAGAAGGCUGUACAC”, the “apparent Kd” value runs as follows: under setting [1], 15.3 nM; under setting [2], 49.7 nM.

For “AAAAAGUCAGGAUAUCGAAAAAAAAAAAAAAAAAAAAAAAACGAGAAGGGACAUGAGGAUCACCCAUGUAAAAA”, the “apparent Kd” value came out at 63.7 nM under setting [1] and 69.6 nM under setting [2].

(Values after the EternaBench riboswitch data.)
